ChEMBL document CHEMBL1781968, “δ-Carbolines and their ring-opened analogs: synthesis and evaluation against fungal and bacterial opportunistic pathogens” (Eur J Med Chem, 2011)
Activity calls are given as the source filed them. The calls are words filed in the database; no cut-off is given here.

Assays:
[1] = system: Staphylococcus aureus; test: Antibacterial activity against Staphylococcus aureus ATCC 29213 by NCCLS method; assay type: functional, organism-based
Method in brief: (§1)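 Broth microdilution (modified NCCLS). Samples in DMSO serially diluted in 0.9% saline, tested in duplicate, highest final concentration 20 μg/mL. Inoculum matched to 0.5 McFarland standard by absorbance at 630 nm, then diluted in cation-adjusted Mueller–Hinton broth. Growth, solvent and medium controls on each plate. Absorbance at 530 nm read before and after incubation. IC50 taken from percent growth versus concentration plot; MIC is lowest concentration with no detectable growth; MBC is lowest concentration killing the organism.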

[2] = system: Mycobacterium intracellulare; test: Antibacterial activity against Mycobacterium intracellular ATCC 23068 by alamar blue method; assay type: functional, organism-based
Method in brief: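 Modified Alamar blue method (Franzblau). Samples in DMSO serially diluted in 0.9% saline, in duplicate, final concentrations starting at 20 μg/mL. Inoculum adjusted to 0.5 McFarland, then diluted in Middlebrook 7H9 with OADC enrichment plus 5% Alamar blue. Fluorescence read (ex 544/em 590 nm) before and after incubation. IC50 from percent growth versus concentration. MIC is no detectable growth.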

[3] = system: Staphylococcus aureus; test: Antibacterial activity against methicillin-resistant Staphylococcus aureus ATCC 33591 by NCCLS method; assay type: functional, organism-based; method in brief: as §1
[4] = Cytotoxicity against african green monkey Vero cell after 48 hrs by neutral red uptake assay; assay type: cell-based; conditions: chlorocebus sabaeus, Vero cells; read-out: TC50
Method in brief: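 VERO kidney fibroblasts seeded at 25,000 cells/well and incubated 24 h. Compounds added, highest concentration 10 μg/mL, then 48 h further incubation. Viable cells measured by neutral red assay. IC50 taken from growth-inhibition dose curves. Doxorubicin as positive control, DMSO as vehicle control.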

[5] = system: Escherichia coli; test: Antibacterial activity against Escherichia coli at 20 ug/ml by NCCLS method; assay type: functional, organism-based
Method in brief: (§2)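 Modified NCCLS broth microdilution. DMSO-dissolved samples serially diluted in 0.9% saline, tested in duplicate, final concentrations starting at 20 μg/mL. Inoculum set to 0.5 McFarland (absorbance 630 nm) and diluted in cation-adjusted Mueller–Hinton broth. Growth, solvent and medium controls on each plate. Read at 530 nm before and after incubation. IC50 from percent growth versus concentration. MIC is lowest concentration with no detectable growth.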

[6] = system: Aspergillus fumigatus; test: Antifungal activity against Aspergillus fumigatus ATCC 204305 at 20 ug/ml by NCCLS method; assay type: functional, organism-based
Method in brief: (§3)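 Modified NCCLS microdilution for fungi. Samples in DMSO serially diluted with 0.9% saline, in duplicate, final concentrations from 20 μg/mL down. Inocula matched to 0.5 McFarland (630 nm) and diluted in Sabouraud dextrose broth. Growth, solvent and medium controls included. OD 530 nm read before and after incubation. IC50 from percent growth curve. MIC is no detectable growth. MFC is lowest concentration killing the organism.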

[7] = system: Candida albicans; test: Antifungal activity against Candida albicans ATCC 90028 by NCCLS method; assay type: functional, organism-based; method in brief: as §3
[8] = system: Cryptococcus neoformans; test: Antifungal activity against Cryptococcus neoformans ATCC 90113 by NCCLS method; assay type: functional, organism-based; method in brief: as §3
[9] = system: Escherichia coli; test: Antibacterial activity against Escherichia coli by NCCLS method; assay type: functional, organism-based; method in brief: as §2
[10] = system: Aspergillus fumigatus; test: Antifungal activity against Aspergillus fumigatus ATCC 204305 by NCCLS method; assay type: functional, organism-based; method in brief: as §3

Structure (SMILES) | IC50 [1] [mg/L] | MBC [1] [mg/L] | MIC [1] [mg/L] | IC50 [2] [mg/L] | MBC [2] [mg/L] | MIC [2] [mg/L] | IC50 [3] [mg/L] | MBC [3] [mg/L] | MIC [3] [mg/L] | CC50 at 48 h [4] [mg/L] | Activity [5] | IC50 [7] [mg/L] | MFC [7] [mg/L] | MIC [7] [mg/L] | IC50 [8] [mg/L] | MFC [8] [mg/L] | MIC [8] [mg/L] | IC50 [9] [mg/L] | MBC [9] [mg/L] | MIC [9] [mg/L] | other results
C[n+]1cccc(N(CCCCCC2CCCCC2)c2ccc(C#N)cc2)c1.[I-] | 2.5 | 20 | 5 | 2.8 | 5 | 5 | 6.2 | 20 | 10 | > 10 | inactive |  |  |  |  |  |  |  |  |  | Activity [6]: inactive
C[n+]1cccc(N(CCCCCC2CCCCC2)c2cccc(C#N)c2)c1.[I-] | 0.8 | 20 | 1.3 | 2 | 10 | 2.5 | 3.9 | 10 | 10 |  | inactive |  |  |  |  |  |  |  |  |  | 
COc1cccc(N(CCCCCC2CCCCC2)c2ccc[n+](C)c2)c1.[I-] | 0.8 | 20 | 1.3 | 3.3 | 10 | 5 | 4.8 | 20 | 10 |  | inactive |  |  |  |  |  |  |  |  |  | 
C[n+]1cccc2c1c1cc(C#N)ccc1n2CCCCCC1CCCCC1.[I-] | 2.6 | 20 | 5 | 2.1 | 5 | 2.5 | 5.8 | 20 | 10 | > 10 | inactive | 19 | > 20 | 20 | 2.8 | 5 | 5 |  |  |  | Activity [6]: inactive
C[n+]1cccc(N(CCCCCC2CCCCC2)c2ccccc2C#N)c1.[I-] | 1.3 | 10 | 2.5 | 3.5 | 20 | 5 | 6.4 | 20 | 20 |  | inactive |  |  |  |  |  |  |  |  |  | 
C[n+]1cccc2c1c1cc(Cl)ccc1n2CCCCCC1CCCCC1.[I-] | 0.5 | 10 | 1.3 | 0.7 | 2.5 | 1.3 | 1.3 | 10 | 2.5 | > 10 |  | 2 | 5 | 5 | 0.4 | 0.6 | 0.6 | 5.9 | > 20 | > 20 | IC50 [10]: 16 mg/L; MFC [10]: 20 mg/L; MIC [10]: 20 mg/L
Cc1ccc2c(c1)c1c(ccc[n+]1C)n2CCCCCC1CCCCC1.[I-] | 0.4 | 10 | 0.6 | 1.5 | 5 | 2.5 | 1.6 | 10 | 5 | > 10 |  | 2.9 | 20 | 5 | 1.3 | 2.5 | 2.5 | 5.6 | > 20 | > 20 | IC50 [10]: 17 mg/L; MFC [10]: > 20 mg/L; MIC [10]: 20 mg/L
C[n+]1cccc2c1c1ccc(Cl)cc1n2CCCCCC1CCCCC1.[I-] | 0.4 | 5 | 0.6 | 0.7 | 5 | 1.3 | 1.2 | 2.5 | 2.5 | > 10 |  | 2.9 | 10 | 5 | 0.3 | 0.6 | 0.6 | 5.9 | > 20 | > 20 | IC50 [10]: 16 mg/L; MFC [10]: > 20 mg/L; MIC [10]: 20 mg/L
COc1ccc(N(CCCCCC2CCCCC2)c2ccc[n+](C)c2)cc1.[I-] | 0.3 | 10 | 0.6 | 1 | 5 | 1.3 | 1.9 | 10 | 5 | > 10 |  |  |  |  |  |  |  | 5.4 | > 20 | > 20 | Activity [6]: inactive
COc1ccc2c(c1)c1c(ccc[n+]1C)n2CCCCCC1CCCCC1.[I-] | 0.7 | 20 | 1.3 | 1.6 | 2.5 | 2.5 | 3.3 | 20 | 5 | > 10 |  | 7.4 | > 20 | 20 | 0.7 | 1.3 | 1.3 | 12 | > 20 | > 20 | IC50 [10]: 16 mg/L; MFC [10]: > 20 mg/L; MIC [10]: > 20 mg/L
CSc1ccc2c(c1)c1c(ccc[n+]1C)n2CCCCCC1CCCCC1.[I-] | 0.4 | 5 | 0.6 | 0.7 | 2.5 | 1.3 | 1.1 | 10 | 2.5 | > 10 |  | 2.1 | 5 | 5 | 0.3 | 0.6 | 0.6 | 5.6 | > 20 | > 20 | IC50 [10]: 13 mg/L; MFC [10]: 20 mg/L; MIC [10]: 20 mg/L
C[n+]1cccc(N(CCCCCC2CCCCC2)c2ccc(F)cc2)c1.[I-] | 0.7 | 10 | 1.3 | 3.2 | 10 | 5 | 3 | 20 | 5 | > 10 |  |  | > 20 |  |  |  |  | 18 | > 20 | > 20 | Activity [6]: inactive
